The M2OR odorant receptor database

target: T1, OR5K1 (Homo sapiens) (UniProt Q8NHB7); conditions: stereoisomer not certain
T1 sequence (whole entry): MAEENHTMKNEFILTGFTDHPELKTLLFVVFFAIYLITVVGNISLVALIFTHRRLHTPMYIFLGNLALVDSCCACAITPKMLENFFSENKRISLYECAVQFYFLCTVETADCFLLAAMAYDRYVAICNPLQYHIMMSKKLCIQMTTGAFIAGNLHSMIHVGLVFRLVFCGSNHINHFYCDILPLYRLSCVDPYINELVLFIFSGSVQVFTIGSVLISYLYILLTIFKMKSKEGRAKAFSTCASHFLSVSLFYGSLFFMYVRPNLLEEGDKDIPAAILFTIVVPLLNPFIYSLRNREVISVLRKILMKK
How it was run: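 Each receptor–molecule pair is labelled responsive or non-responsive (inactive) according to whether the original authors judged the measured signal statistically different from baseline. The data were taken from the main text and supplementary material of published papers and checked for typos and inconsistencies. Assay methods differed by source, with transient luciferase assays in mammalian cell lines being common.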
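Note: active if original authors judged signal statistically different from baseline.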

SMILES | odorant receptor agonist call
CCCCCCCC1CCC(=O)O1 (centres undefined) | inactive
CC(C)c1ccc(C=O)cc1 | inactive
CCOC(=O)C1CCCCC1 | inactive
CSCCCO | inactive
CCCSSCCC | inactive
CC1=CCC2CC1C2(C)C (centres undefined) | inactive
Cc1cccc(O)c1 | inactive
CCCCCCCC(C)=O | inactive
OCCc1ccccc1 | inactive
CCc1ccc(O)cc1 | inactive
CCCCCc1ccccn1 | inactive
CC(C)=CCCC(C)=CCO | inactive
CC(=O)OCC=Cc1ccccc1 | inactive
CCCCC=CC=O | inactive
C=Cc1ccc(O)cc1 | inactive
COC1=C(C)OC(C)C1=O (centres undefined) | active
CCOC(=O)CCC(C)C | inactive
CCCCCC(=O)OCC | inactive
Cc1occc(=O)c1O | inactive
CCCCC(=O)O | inactive

SMILES | odorant receptor agonist call
CCc1cccc(O)c1 | inactive
CCOC(=O)C(C)C | inactive
CCCCCC=CC=CC=O | inactive
CCOC(=O)C=Cc1ccccc1 | inactive
C=CC(=C)CCC=C(C)C | inactive
O=C(O)CCc1ccccc1 | inactive
COc1ccc(C)cc1O | inactive
CCCCCCC1CCC(=O)O1 (centres undefined) | inactive
CCCC(O)CC(=O)OCC (centres undefined) | inactive
CCCCCCCC(=O)OCC | inactive
CCc1cnc(C)c(C)n1 | inactive
CCC(=O)O | inactive
C=C(C)c1ccc(C)cc1 | inactive
CC(=O)C1=NCCS1 | inactive
CCCCCC=CC=O | inactive
CC(=O)C=CC1=C(C)CCCC1(C)C | inactive
CCCCCCCCCC(=O)[O-].[H+] | inactive
CCC(C)CCC(=O)[O-] (centres undefined) | inactive
Cc1cccc(C)c1O | inactive
